In ChEMBL document CHEMBL1157084, “Exploring the structural requirements for inhibition of the ubiquitin E3 ligase breast cancer associated protein 2 (BCA2) as a treatment for breast cancer” (J Med Chem, 2010):
The source made the active and inactive calls. The rule behind the calls is not given here.

Experiments:
MCF7 [1] = assay: Antiproliferative activity against human MCF7 cells expressing BCA2 and estrogen receptor after 72 hrs by MTT assay; format: functional, cell-based; conditions: MCF7, 72 h
Method in brief: (§1)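 Each compound run in triplicate; actives repeated in three independent experiments, IC50 read from growth curves as mean ± SD. Cells in RPMI 1640 + 10% heat-inactivated FBS (MDA-MB-231/ER also with 1 mg/mL G418; MCF10A in MEGM), 37 °C, 5% CO2, exponential phase.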

MDA-MB-231 [2] = assay: Antiproliferative activity against human MDA-MB-231 cells expressing BCA2 and ERalpha after 72 hrs by MTT assay; format: functional, cell-based; conditions: MDA-MB-231, 72 h; method in brief: as §1
MDA-MB-231 [3] = assay: Antiproliferative activity against BCA2 and ER deficient human MDA-MB-231 cells after 72 hrs by MTT assay; format: functional, cell-based; conditions: MDA-MB-231, 72 h; method in brief: as §1
T47D = assay: Antiproliferative activity against human T47D cells expressing BCA2 and estrogen receptor after 72 hrs by MTT assay; format: functional, cell-based; method in brief: as §1
[4] = Antiproliferative activity against human MCF10A cells after 72 hrs by MTT assay; format: cell-based; conditions: MCF-10A; method in brief: as §1
Homo sapiens [5] = species: Homo sapiens; assay: Inhibition of wild type human recombinant His-BCA2 autoubiquitination expressed in Escherichia coli at 5 uM after 30 mins by Western blotting in presence of human recombinant E2 UbcH5b
Method in brief: (§2)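 10 ng E. coli-expressed His-BCA2 preincubated 30 min at room temperature with compound (final 5 or 50 μM, DMSO stocks). Then added ATP, 1 μg ubiquitin, 20 ng rabbit E1 and 20 ng UbcH5b in Tris HCl pH 8.0 with DTT and MgCl2. Reaction 1 h at 30 °C, then SDS-PAGE on 4–20% gel and immunoblot with anti-ubiquitin antibody.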

Homo sapiens [6] = species: Homo sapiens; assay: Inhibition of wild type human recombinant His-BCA2 autoubiquitination expressed in Escherichia coli at 50 uM after 30 mins by Western blotting in presence of human recombinant E2 UbcH5b; method in brief: as §2
K562 = assay: Percentage of ALDH+ cells in human K562 cells at 15 uM after 45 mins by flow cytometry based method; conditions: K562, 0.75 h
[7] = target: E3 ubiquitin-protein ligase Mdm2 (Homo sapiens) (UniProt Q00987); assay: Inhibition of recombinant RING-E3 ligase Mdm2 autoubiquitination at 5 to 50 uM after 30 mins by Western blotting in presence of human recombinant E2 UbcH5b
Sequence of E3 ubiquitin-protein ligase Mdm2 (Homo sapiens) (Q00987 whole entry, looked up): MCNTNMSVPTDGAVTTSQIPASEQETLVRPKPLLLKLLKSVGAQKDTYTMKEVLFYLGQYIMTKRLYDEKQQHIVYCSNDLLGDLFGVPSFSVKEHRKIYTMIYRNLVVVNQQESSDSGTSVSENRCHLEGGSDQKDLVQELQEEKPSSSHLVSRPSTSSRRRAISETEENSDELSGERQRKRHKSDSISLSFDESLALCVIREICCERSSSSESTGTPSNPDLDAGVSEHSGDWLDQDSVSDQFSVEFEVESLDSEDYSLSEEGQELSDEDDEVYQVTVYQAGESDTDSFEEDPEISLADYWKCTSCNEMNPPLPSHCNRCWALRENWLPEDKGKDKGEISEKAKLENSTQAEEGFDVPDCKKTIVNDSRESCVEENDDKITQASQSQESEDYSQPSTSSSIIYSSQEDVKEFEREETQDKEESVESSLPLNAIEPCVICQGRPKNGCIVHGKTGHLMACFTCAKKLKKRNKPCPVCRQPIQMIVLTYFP

[8] = target: T1, Aldehyde dehydrogenase 1A1 (Homo sapiens) (UniProt P00352); assay: Inhibition of ALDH1 in human K562 cells at 15 uM after 45 mins by flow cytometry based method relative to bodipy-aminoacetaldehyde; format: cell-based
T1 sequence (whole entry): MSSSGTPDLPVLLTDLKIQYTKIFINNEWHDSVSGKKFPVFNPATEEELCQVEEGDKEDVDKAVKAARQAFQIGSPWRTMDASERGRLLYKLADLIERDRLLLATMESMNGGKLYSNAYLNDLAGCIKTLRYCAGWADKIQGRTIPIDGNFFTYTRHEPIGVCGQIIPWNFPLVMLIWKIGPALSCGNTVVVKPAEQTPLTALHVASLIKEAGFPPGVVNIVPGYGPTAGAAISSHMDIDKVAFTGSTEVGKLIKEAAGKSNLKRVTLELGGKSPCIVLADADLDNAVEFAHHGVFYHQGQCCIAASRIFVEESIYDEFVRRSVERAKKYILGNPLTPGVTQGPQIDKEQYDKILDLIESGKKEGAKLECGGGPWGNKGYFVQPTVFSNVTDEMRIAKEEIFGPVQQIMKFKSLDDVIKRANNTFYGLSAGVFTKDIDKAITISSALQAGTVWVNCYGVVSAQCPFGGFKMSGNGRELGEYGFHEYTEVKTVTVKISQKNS

MCF7 [9] = assay: Reduction of BCA2 protein expression in human MCF7 cells at IC100 after 16 hrs by Western blotting in presence of MG132; format: functional, cell-based
MCF7 [10] = assay: Reduction of BCA2 protein expression in human MCF7 cells at IC100 after 16 hrs by Western blotting; format: functional, cell-based
MCF7 [11] = assay: Reduction of BCA2 protein expression in human MCF7 cells at IC100 after 16 hrs by Western blotting in presence of cyclohexamide; format: functional, cell-based
MCF7 [12] = assay: Reduction of BCA2 protein expression in human MCF7 cells at IC100 after 16 hrs by Western blotting in presence of cyclohexamide and MG132; format: functional, cell-based
MCF7 [13] = assay: Antiproliferative activity against human MCF7 cells expressing BCA2 and estrogen receptor at IC50 concentration after 5 days by MTT assay in presence of 75 uM to 600 nM zinc chloride; format: functional, cell-based
Method in brief: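 MCF-7 cells (BCA2+, ER+) grown in RPMI 1640 with 10% heat-inactivated FBS, 37 °C, 5% CO2, used in exponential growth. Drug given with zinc chloride across 600 nM–75 μM for 5 days, then MTT read-out. Vehicle-treated cells without ZnCl2 or drug set as 100% growth.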

SMILES	IC50 (MCF7 [1])	IC50 (MDA-MB-231 [2])	IC50 (MDA-MB-231 [3])	IC50 (T47D)	IC50 [4]	Activity (Homo sapiens [5])	Activity (Homo sapiens [6])	ALDH+ cells (%) at 15 µM (K562)	Activity [7]	inhibition [8]	Activity (MCF7 [9])	Activity (MCF7 [10])	Activity (MCF7 [11])	Activity (MCF7 [12])	Activity (MCF7 [13])
CCN(CC)C(=S)SSc1ccc(C(=O)O)cc1	500 nM	550 nM	6300 nM	150 nM	> 10000 nM										
S=C(SSC(=S)N1CCCC1)N1CCCC1 [BIS(PYRROLIDINYLTHIOCARBONYL)DISULFIDE]	380 nM	250 nM	> 10000 nM	280 nM	> 10000 nM	inactive	Active	39%	inactive	3.4%					
S=C(SSC(=S)N1CCCCC1)N1CCCCC1 [BIS(PIPERIDINYLTHIOCARBONYL)DISULFIDE]	30 nM	590 nM	> 10000 nM	270 nM	> 10000 nM	inactive	Active	8.3%	inactive	79.5%	Active	Active	Active	Active	inactive
C1CN(SSN2CCOCC2)CCO1 [DITHIODIMORPHOLINE]	> 10000 nM	> 10000 nM	> 10000 nM	> 10000 nM	> 10000 nM										
Cc1cc(C)n2c1C=C1C=CC(CCC(=O)NCC=O)=[N+]1[B-]2(F)F								40.4%		0%					
CCN(CC)C(=S)SSCCO	500 nM	2750 nM		300 nM	> 10000 nM	inactive	Active		inactive	8.6%					
S=C(SSC1CCCCC1)N1CCCCC1	600 nM	2300 nM	6700 nM	250 nM	> 10000 nM										
CCCCCCSSC(=S)N(CC)CC [DIETHYLCARBAMO(DITHIOPEROXO)THIOATE]	430 nM	350 nM	> 10000 nM	230 nM	> 10000 nM	inactive	Active	36.5%	inactive	9.8%	Active	Active	Active	Active	inactive
S=C(SSC1CCCCC1)N1CCCC1	1400 nM	250 nM	4700 nM	1350 nM	> 10000 nM										
CCCCSSC(=S)N1CCCCC1	650 nM	390 nM	8000 nM	350 nM	> 10000 nM										

The next lines start with results.

IC50 (MCF7 [1])	IC50 (MDA-MB-231 [2])	IC50 (MDA-MB-231 [3])	IC50 (T47D)	SMILES	IC50 [4]	Activity (Homo sapiens [5])	Activity (Homo sapiens [6])	ALDH+ cells (%) at 15 µM (K562)	Activity [7]	inhibition [8]	Activity (MCF7 [9])	Activity (MCF7 [10])	Activity (MCF7 [11])	Activity (MCF7 [12])	Activity (MCF7 [13])
450 nM	2100 nM	6000 nM	200 nM	CCC(C)SSC(=S)N(CC)CC (stereo unspecified)	> 10000 nM										
400 nM	300 nM	7400 nM	150 nM	CCCCSSC(=S)N(CC)CC [BUTYL DIETHYLCARBAMO(DITHIOPEROXO)THIOATE]	> 10000 nM										
350 nM	290 nM	3000 nM	330 nM	CN1CCN(C(=S)SSC(=S)N2CCN(C)CC2)CC1	> 10000 nM										
100 nM	320 nM	> 10000 nM	170 nM	CCN(CC)C(=S)SSC(=S)N(CC)CC	10000 nM	inactive	Active	17.3%	inactive	57.3%					inactive
390 nM	250 nM	960 nM	230 nM	CCN(CC)C(=S)SSC(C)C [ISOPROPYL DIETHYLCARBAMO(DITHIOPEROXO)THIOATE]	> 10000 nM										
300 nM	280 nM	960 nM	180 nM	CCN(CC)C(=S)SSC1CCCCC1 [CYCLOHEXYL DIETHYLCARBAMO(DITHIOPEROXO)THIOATE]	> 10000 nM										
